In ChEMBL document CHEMBL1122423, “N-arylhydroxamic acid N,O-acyltransferase. Positional requirements for the substrate hydroxyl group” (J Med Chem, 1983):

Assays:
Cricetulus griseus [1] = species: Cricetulus griseus; experiment: Inhibition of AHAT-catalyzed transacylation of 4-aminoazobenzene
Procedure, shortened: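 Partially purified hamster hepatic AHAT (2.5–3.75 mg protein) was preincubated 5 min with inhibitor (2.5 μmol in EtOH; 1 mM) before adding acyl-donor substrate (2.5 μmol) and 4-aminoazobenzene (0.375 μmol). The 2.5 mL mix held pyrophosphate pH 7, DTT and 1.15% KCl, at 37 °C in air. Stopped with TCA/EtOH; supernatant read spectrophotometrically (Booth). Percent inhibition vs control; three experiments in triplicate.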

Cricetulus griseus [2] = species: Cricetulus griseus; experiment: Percent inhibition against AHAT when compound 8 is used as substrate at 1 mM concentration
Procedure, shortened: (§1)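 Partially purified hamster hepatic AHAT; 1 mM inhibitor (final) in ethanol was preincubated with enzyme for 5 min, then acyl donor (2.5 μmol) and 4-aminoazobenzene (0.375 μmol) were added. Mix: pyrophosphate buffer pH 7, DTT, KCl, 2.5 mL, 37 °C in air, read after 10 min. TCA-ethanol stop; spectrophotometric read-out of transacetylation. % inhibition vs control; three experiments in triplicate.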

Cricetulus griseus [3] = species: Cricetulus griseus; experiment: Percent inhibition against AHAT when compound 10 is used as substrate at 1 mM concentration; procedure, shortened: as §1

| Compound | Transacetylation rate (Cricetulus griseus [1]) | inhibition (Cricetulus griseus [2]) | inhibition (Cricetulus griseus [3]) |
| --- | --- | --- | --- |
| CC(=O)Nc1ccc(-c2ccccc2)cc1 | 0.27 nmol/min/mg | – | – |
| CC(=O)Nc1ccc(-c2ccccc2)cc1O | 0.69 nmol/min/mg | – | – |
| CCN1C(=O)C=CC1=O | – | 77% | 86% |
| CC(=O)Nc1ccc2c(c1O)Cc1ccccc1-2 | 0.11 nmol/min/mg | – | – |
| CC(=O)N(O)c1ccc(/C=C/c2ccccc2)cc1 | 9.73 nmol/min/mg | – | – |
| p-Chloromercuribenzenesulfonate | – | 92% | 96% |
| O=C(CO)Nc1ccc(/C=C/c2ccccc2)cc1 | 0.18 nmol/min/mg | – | – |
| O=C(CO)Nc1ccc2c(c1)Cc1ccccc1-2 | 0.02 nmol/min/mg | – | – |
| O=C(CO)Nc1ccc(-c2ccccc2)cc1 | 0.03 nmol/min/mg | – | – |
| CC(=O)N(O)c1ccc2c(c1)Cc1ccccc1-2 | 19.3 nmol/min/mg | – | – |
| CC(=O)N(O)c1ccc(-c2ccccc2)cc1 | 13.3 nmol/min/mg | – | – |
| NC(=O)CI | – | 99% | 99% |
| CC(=O)Nc1cc2c(cc1O)-c1ccccc1C2 | 0.05 nmol/min/mg | – | – |
